This is an account of results in ChEMBL document CHEMBL3244404, “Effect of sulfur substitution for the noncarbonyl oxygen in hemicholinium-3 and acetyl-seco-hemicholinium-3. Synthesis, biological activity, and structure-toxicity relationships” (J Med Chem, 1977).

Common to all, as to settings: in vivo
Data set [1] has as its system Mus musculus. Put plainly: Toxicity in ip dosed CD-1 mouse assessed as cardiac contractions. The format is organism-based. The essentials: (§1)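 Compounds dissolved in normal saline (0.9% NaCl) and injected ip into mice. Signs were recorded as they appeared after dosing. Animals that died were autopsied immediately, with lungs and peritoneal cavity examined for excess fluid and heart and small intestine observed.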

Data set [2] has as its system Mus musculus. Put plainly: Toxicity in ip dosed CD-1 mouse assessed as clonic convulsions. It is filed as organism-based. The essentials: as §1
The nature of data set [3]: Toxicity in ip dosed CD-1 mouse assessed as mortality in presence of 20 mg/kg, ip choline. It is filed as organism-based. On the set-up: dose 20 mg/kg, route intraperitoneal.
The test system of data set [4] is Mus musculus. Put plainly: Toxicity in ip dosed CD-1 mouse assessed as mild to moderate ataxia. The format is organism-based. The essentials:
as §1

The test system of data set [5] is Mus musculus. The data set is described as follows: Toxicity in ip dosed CD-1 mouse assessed as respiratory difficulties. It is filed as organism-based. The essentials: as §1
In data set [6] the test system is Mus musculus. The data set is described as follows: Toxicity in ip dosed CD-1 mouse assessed as loss of righting response. It is filed as organism-based. The essentials:
as §1

Data set [7] is described as follows: Toxicity in ip dosed CD-1 mouse assessed as mortality in presence of 0.2 mg/kg, ip neostigmine. It is filed as organism-based. On the set-up: dose 0.2 mg/kg, route intraperitoneal.
For data set [8], the system named is Mus musculus. Put plainly: Toxicity in ip dosed CD-1 mouse assessed as excess fluids in lungs and peritoneal cavity. It is filed as organism-based. A digest of the protocol: as §1
The test system of data set [9] is Mus musculus. The data set is described as follows: Toxicity in ip dosed CD-1 mouse assessed as exophthalmos. It is filed as organism-based. The essentials: as §1
The subject of data set [10] is Mus musculus. The data set is described as follows: Toxicity in ip dosed CD-1 mouse assessed as SLUD syndrome. It is filed as organism-based. A digest of the protocol:
as §1

Data set [11] deals with Mus musculus. Put plainly: Toxicity in ip dosed CD-1 mouse assessed as increase in peristalsis of the small intestine. The format is organism-based. A digest of the protocol: as §1
Data set [12] concerns Mus musculus. Put plainly: Ratio of HC-3 LD50 to compound LD50 in CD-1 mouse. The format is ADME, organism-based. The essentials:
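Mice received the compounds ip, dissolved in normal saline (0.9% NaCl). Deaths were scored to derive the ip LD50 in mg/kg with 95% confidence limits. Each LD50 was also expressed as a ratio to that of HC-3. Signs were recorded in the animals that died, and immediate autopsy examined the heart, intestine, lungs and peritoneal cavity.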

`C[N+]1(C)CCOC(O)(c2ccc(-c3ccc(C4(O)C[N+](C)(C)CCO4)cc3)cc2)C1.[Br-].[Br-]` (configuration not stated): the Activity result in the data set on Mus musculus [1] is “Non-toxic”; in the data set on Mus musculus [2], “Toxic”; in the data set with Mus musculus [4] it was “Toxic”; in the data set with Mus musculus [5], “Toxic”; with Mus musculus [6], “Toxic”; in the data set on Mus musculus [8] it was “Non-toxic”. Moreover, the Activity result with Mus musculus [9], in the data set with Mus musculus [10] and with Mus musculus [11] was “Toxic” in each case. The mortality (usually the share of the test organisms that died) came out at 15% in data set [3] and 90% in data set [7].
Consider `CC(=O)OCC[N+](C)(C)CC(=O)c1ccc(-c2ccc(C(=O)C[N+](C)(C)CCOC(C)=O)cc2)cc1.[Br-].[Br-]`, for which the Activity result was “Non-toxic” with Mus musculus [1]; “Toxic” in the data set on Mus musculus [2]; “Toxic” in the data set on Mus musculus [4]; “Toxic” in the data set with Mus musculus [5]; “Toxic” with Mus musculus [6]; “Non-toxic” with Mus musculus [8]. The Activity result with Mus musculus [9], with Mus musculus [10] and with Mus musculus [11] was “Toxic” throughout. Also, the mortality in data set [3] worked out at 0%; in data set [7], 80%. Further, in the data set with Mus musculus [12], the Ratio is recorded as 1.
With `CC(=O)SCC[N+](C)(C)CC(=O)c1ccc(-c2ccc(C(=O)C[N+](C)(C)CCSC(C)=O)cc2)cc1.[Br-].[Br-]`, the Activity entry in the data set on Mus musculus [1] is on record as “Non-toxic”; with Mus musculus [2], “Toxic”; with Mus musculus [4], “Toxic”; with Mus musculus [5], “Toxic”; in the data set with Mus musculus [6] it was “Toxic”; in the data set on Mus musculus [8], “Non-toxic”. The Activity result in the data set on Mus musculus [9], in the data set on Mus musculus [10] and with Mus musculus [11] was “Toxic” throughout. Further, the mortality in data set [3] came out at 40%; in data set [7] it was 30%. Also, the Ratio in the data set with Mus musculus [12] is listed as 1.
In the case of `C[N+](C)(CCS)CC(=O)c1ccc(-c2ccc(C(=O)C[N+](C)(C)CCS)cc2)cc1.[Br-].[Br-]`, the Activity result in the data set on Mus musculus [1] is on record as “Non-toxic”; with Mus musculus [2], “Toxic”; in the data set with Mus musculus [4] it was “Toxic”; in the data set on Mus musculus [5], “Toxic”; in the data set on Mus musculus [6] it was “Toxic”; in the data set with Mus musculus [8], “Non-toxic”. In addition, the Activity entry in the data set on Mus musculus [9], in the data set with Mus musculus [10] and with Mus musculus [11] was “Toxic” in each case. For the same compound, the values for the mortality in data set [3] and in data set [7] were 10% and 70%, respectively. Besides, in the data set on Mus musculus [12], the Ratio was 226.
